# Data reported in ChEMBL document CHEMBL4118259, “Synthesis of sulfadiazinyl acyl/aryl thiourea derivatives as calf intestinal alkaline phosphatase inhibitors, pharmacokinetic properties, lead optimization, Lineweaver-Burk plot evaluation and binding analysis” (Bioorg Med Chem, 2018).
# Calls of active or inactive are those of the source. No cut-off for these calls is given here.
# Assay: Antioxidant activity assessed as DPPH radical scavenging activity at 100 ug/ml measured after 30 mins
# Type: functional
# How it was run: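 DPPH radical scavenging with compounds at 100 µg/mL; mixture incubated at room temperature for 30 min, absorbance read at 517 nm; ascorbic acid as reference inhibitor; percentage activity given as mean ± SEM.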
row,SMILES,Activity
1,O=C(NC(=S)Nc1ccc(S(=O)(=O)Nc2ncccn2)cc1)c1ccc(Cl)cc1Cl,Active
2,COc1ccc(C(=O)NC(=S)Nc2ccc(S(=O)(=O)Nc3ncccn3)cc2)cc1,inactive
3,O=C(NC(=S)Nc1ccc(S(=O)(=O)Nc2ncccn2)cc1)c1ccc(Cl)cc1,inactive
4,O=C(NC(=S)Nc1ccc(S(=O)(=O)Nc2ncccn2)cc1)c1ccc(F)cc1,inactive
5,CC(=O)NC(=S)Nc1ccc(S(=O)(=O)Nc2ncccn2)cc1,inactive
6,CCCC(=O)NC(=S)Nc1ccc(S(=O)(=O)Nc2ncccn2)cc1,inactive
7,O=C(NC(=S)Nc1ccc(S(=O)(=O)Nc2ncccn2)cc1)c1ccccc1Cl,inactive
8,O=C(NC(=S)Nc1ccc(S(=O)(=O)Nc2ncccn2)cc1)c1cc([N+](=O)[O-])cc([N+](=O)[O-])c1,Active
9,CCCCCCCC(=O)NC(=S)Nc1ccc(S(=O)(=O)Nc2ncccn2)cc1,inactive
10,CCCCCCC(=O)NC(=S)Nc1ccc(S(=O)(=O)Nc2ncccn2)cc1,inactive
11,O=C1O[C@H]([C@@H](O)CO)C(O)=C1O,Active
